Reference: ChEMBL document CHEMBL3392955, “Thiol-derivatized minihepcidins retain biological activity” (Bioorg Med Chem Lett, 2015)
Active and inactive are the calls of the source. No cut-off for these calls is given here.

Key:
Ferroportin = molecular target: T1, Ferroportin (Homo sapiens, UniProt Q9NP59); assay: Induction of human ferroportin degradation expressed in HEK293 cells after 24 hrs by flow cytometry; assay type: cell-based
T1 sequence (Q9NP59 whole entry): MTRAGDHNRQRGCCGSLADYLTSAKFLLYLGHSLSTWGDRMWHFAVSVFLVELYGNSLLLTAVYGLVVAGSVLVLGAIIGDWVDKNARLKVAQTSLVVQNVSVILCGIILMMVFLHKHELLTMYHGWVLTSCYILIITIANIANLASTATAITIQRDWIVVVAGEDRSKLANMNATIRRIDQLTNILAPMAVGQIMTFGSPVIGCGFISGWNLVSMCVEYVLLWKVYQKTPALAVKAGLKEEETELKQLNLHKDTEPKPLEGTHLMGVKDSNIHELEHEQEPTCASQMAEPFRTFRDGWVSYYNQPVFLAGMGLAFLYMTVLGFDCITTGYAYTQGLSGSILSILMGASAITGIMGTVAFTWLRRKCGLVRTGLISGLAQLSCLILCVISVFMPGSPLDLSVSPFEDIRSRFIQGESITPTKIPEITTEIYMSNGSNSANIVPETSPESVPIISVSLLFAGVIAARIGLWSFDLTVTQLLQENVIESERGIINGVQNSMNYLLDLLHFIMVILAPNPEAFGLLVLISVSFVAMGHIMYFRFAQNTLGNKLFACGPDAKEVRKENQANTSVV
Summary of the method: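 HEK293:TREX-Fpn-GFP cells (human ferroportin-GFP under a doxycycline-inducible promoter) plated on poly-D-lysine with 20 μM FAC. Fpn induced with 500 ng/mL doxycycline for 24 h, then washed off. Peptide exposure 24 h. Green fluorescence read by flow cytometry, gated against uninduced cells; induced untreated cells are the positive control.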

Mus musculus [1] = assay: Induction of human ferroportin degradationin C57BL/6 mouse assessed as decrease in serum iron at 50 to 100 nmol, ip measured after 6 to 24 hrs by colorimetric assay; assay type: functional, organism-based
Summary of the method: (§1)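 Mice dosed intraperitoneally with 50 or 100 nmoles peptide in 100 μL PBS; controls received 100 μL PBS. Killed at 6, 24 or 48 h. Serum from cardiac-puncture blood. Iron measured by microplate colorimetric assay on 50 μL serum. Result is % decrease versus mean serum iron of PBS-injected mice.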

[2] = Stability of the compound in DMSO at room temperature after 30 days by LC/MS/MS analysis; assay type: physicochemical; settings: read-out: Stability
Summary of the method: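 Compound kept as a 10 mM DMSO solution at room temperature for 30 days. Remaining intact compound (decomposition or sulfide oxidation) measured by LC/MS/MS.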

Mus musculus [3] = assay: Induction of human ferroportin degradationin C57BL/6 mouse assessed as decrease in serum iron at 50 to 100 nmol, ip measured after 48 hrs by colorimetric assay; assay type: functional, organism-based; summary of the method: as §1

Compound | EC50 (Ferroportin) | other results
CCCCCCCCCCCCCCCCNC(=O)CN(CC(N)=O)C(=O)CCCCCNC(=O)[C@H](Cc1ccccc1)NC(=O)[C@H](CCCNC(=N)N)NC(=O)[C@H](CS/C=C\C(=O)O)NC(=O)[C@H](CCCNC(=N)N)NC(=O)C[C@@H]1CCCN1C(=O)[C@@H](NC(=O)[C@H](Cc1cnc[nH]1)NC(=O)[C@@H](NC(=O)CNC(=O)CO)[C@@H](C)O)C(c1ccccc1)c1ccccc1 | 218 nM | 
CCCCCCCCCCCCCCCCNC(=O)CN(CC(N)=O)C(=O)CCCCCNC(=O)[C@H](Cc1ccccc1)NC(=O)[C@H](CCCNC(=N)N)NC(=O)[C@H](CS/C(=C\S(=O)(=O)C(C)(C)C)S(=O)(=O)C(C)(C)C)NC(=O)[C@H](CCCNC(=N)N)NC(=O)C[C@@H]1CCCN1C(=O)[C@@H](NC(=O)[C@H](Cc1cnc[nH]1)NC(=O)[C@@H](NC(=O)CNC(=O)CO)[C@@H](C)O)C(c1ccccc1)c1ccccc1 | 10 nM | 
CCCCCCCCCCCCCCCCNC(=O)CN(CC(N)=O)C(=O)CCCCCNC(=O)[C@H](Cc1ccccc1)NC(=O)[C@H](CCCNC(=N)N)NC(=O)[C@H](CS/C(=C\C(N)=O)C(N)=O)NC(=O)[C@H](CCCNC(=N)N)NC(=O)C[C@@H]1CCCN1C(=O)[C@@H](NC(=O)[C@H](Cc1cnc[nH]1)NC(=O)[C@@H](NC(=O)CNC(=O)CO)[C@@H](C)O)C(c1ccccc1)c1ccccc1 | 8.4 nM | 
CCCCCCCCCCCCCCCCNC(=O)CN(CC(N)=O)C(=O)CCCCCNC(=O)[C@H](Cc1ccccc1)NC(=O)[C@H](CCCNC(=N)N)NC(=O)[C@H](CS/C(=C\S(N)(=O)=O)c1ccccc1)NC(=O)[C@H](CCCNC(=N)N)NC(=O)C[C@@H]1CCCN1C(=O)[C@@H](NC(=O)[C@H](Cc1cnc[nH]1)NC(=O)[C@@H](NC(=O)CNC(=O)CO)[C@@H](C)O)C(c1ccccc1)c1ccccc1 | 34 nM | 
CCCCCCCCCCCCCCCCNC(=O)CN(CC(N)=O)C(=O)CCCCCNC(=O)[C@H](Cc1ccccc1)NC(=O)[C@H](CCCNC(=N)N)NC(=O)[C@H](CS/C(=C\P(=O)(OCC)OCC)P(=O)(OCC)OCC)NC(=O)[C@H](CCCNC(=N)N)NC(=O)C[C@@H]1CCCN1C(=O)[C@@H](NC(=O)[C@H](Cc1cnc[nH]1)NC(=O)[C@@H](NC(=O)CNC(=O)CO)[C@@H](C)O)C(c1ccccc1)c1ccccc1 | 1.1 nM | Activity (Mus musculus [1]): Active; remaining at 720 h [2]: 99.5%; Activity (Mus musculus [3]): inactive

Continued, in another order:

EC50 (Ferroportin) | Compound | other results
12.6 nM | CCCCCCCCCCCCCCCCNC(=O)CN(CC(N)=O)C(=O)CCCCCNC(=O)[C@H](Cc1ccccc1)NC(=O)[C@H](CCCNC(=N)N)NC(=O)[C@H](CS/C(=C\C(=O)OC)C(=O)OC)NC(=O)[C@H](CCCNC(=N)N)NC(=O)C[C@@H]1CCCN1C(=O)[C@@H](NC(=O)[C@H](Cc1cnc[nH]1)NC(=O)[C@@H](NC(=O)CNC(=O)CO)[C@@H](C)O)C(c1ccccc1)c1ccccc1 | 
10.4 nM | CCCCCCCCCCCCCCCCNC(=O)CN(CC(N)=O)C(=O)CCCCCNC(=O)[C@H](Cc1ccccc1)NC(=O)[C@H](CCCNC(=N)N)NC(=O)[C@H](CS/C(=C\C(=O)OCC)C(=O)OCC)NC(=O)[C@H](CCCNC(=N)N)NC(=O)C[C@@H]1CCCN1C(=O)[C@@H](NC(=O)[C@H](Cc1cnc[nH]1)NC(=O)[C@@H](NC(=O)CNC(=O)CO)[C@@H](C)O)C(c1ccccc1)c1ccccc1 | 
6.3 nM | CCCCCCCCCCCCCCCCNC(=O)CN(CC(N)=O)C(=O)CCCCCNC(=O)[C@H](Cc1ccccc1)NC(=O)[C@H](CCCNC(=N)N)NC(=O)[C@H](CS/C(=C\C(=O)OC(C)(C)C)C(=O)OC(C)(C)C)NC(=O)[C@H](CCCNC(=N)N)NC(=O)C[C@@H]1CCCN1C(=O)[C@@H](NC(=O)[C@H](Cc1cnc[nH]1)NC(=O)[C@@H](NC(=O)CNC(=O)CO)[C@@H](C)O)C(c1ccccc1)c1ccccc1 | 
